CAL PDZ FP-1 – CAL PDZ (human) peptide binding inhibition. purified CAL PDZ, TMR-peptide fluorescence polarization, 1 h. inhibition, % at 24.9 µM. Q9HD26. 300,000 compounds, 0.92% hits;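 active means mean inhibition of at least 30% with at least half of replicates also reaching 30%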;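 further: 0% = DMSO neutral control and 100% = excess unlabeled competitor peptide PRC23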
F508del corr – CFTR F508del correction in bronchial cells; CFBE cells, YFP halide quenching; stimulated with forskolin plus potentiator P3; % fluorescence drop versus neutral controls; activity (quench increase), % at 7.58 µM; 350,000 compounds, 0.36% hits;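 active means mean added fluorescence quench of at least 8% versus neutral control, with both replicates also reaching 8%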;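 further: cells transiently co-express mutant CFTR-F508del with the halide-sensitive YFP; corrector assay measuring rescue of mutant channel to the surface after 24 h compound exposure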
CAL PDZ FP-2 – blocks peptide binding to human CAL PDZ domain | Q9HD26 | purified CAL PDZ, TMR-peptide fluorescence polarization, 1 h | inhibition, % at 20 µM | 330,000 compounds, 0.02% hits | AID 504414;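 active means highest replicate inhibition of at least 40%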;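 further: plate controls were DMSO neutral control wells for no effect and unlabeled competitor peptide control wells for full effect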
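Material: tagged CAL PDZ domain; buffer or medium: 25 mM sodium phosphate pH 7.4, 150 mM NaCl, TCEP, IgG, Thesit; compound dosing: single point, 20 µM; schedule: 1 h incubation at room temperature before polarization reading; measured by: FP readout, S and P plane fluorescence; read-out basis: percent inhibition from loss of millipolarization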
ARNT-TACC3 inh – disruptors of human ARNT/TACC3 interaction | AlphaScreen His-ARNT PAS-B/GST-TACC3 binding, luminescence; TACC3 fragment carries E629A point mutation | inhibition, % at 9.99 µM | 390,000 compounds, 0.66% hits | AID 623870;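 active means mean inhibition of replicates at least 50% and at least half of replicates each reaching 50%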;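 further: 0% = complete ARNT plus TACC3 wells and 100% = ARNT alone without TACC3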
miR122 inh – blocks miR-122 activity in Huh7 sensor cells. 340,000 compounds, 0.3% hits. Huh7 miR-122 Renilla luciferase sensor, 48 h; neutral wells = 0, positive control = 100. activation (reporter increase), % at 12.5 µM;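 active means mean replicate activation score at least 90 and every replicate individually at or above 90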;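 further: higher luciferase means less miR-122 activity so hits act as miR-122 inhibitors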
PGC1a acetyl inh – lowers PGC1a acetylation signal in U2OS cells; inhibition, % at 15.6 µM; 350,000 compounds, 0.17% hits; AlphaScreen anti-acetyl-lysine; with virally co-expressed GCN5 acetyltransferase;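 active means every replicate shows inhibition of at least 40%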;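 further: 0% = neutral control wells and 100% = positive control wells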
* = called active by the depositor; [ ] = another dose, or the depositor's remark. Most compounds without a hit are left out; they make up all but 1.7% or so of the library.

Screening O=C(CCN1C(=O)C2CC=CCC2C1=O)NC1CCCCC1 (stereo not given) returned CAL PDZ FP-1 2, F508del corr 0, CAL PDZ FP-2 -1, ARNT-TACC3 inh 1 and miR122 inh -9.
`Cc1[nH]c2ccccc2c1C(=O)C(=O)NCCCn1ccnc1` gave CAL PDZ FP-1 -5, F508del corr 0, CAL PDZ FP-2 0, ARNT-TACC3 inh 12 and PGC1a acetyl inh 9.
`CCC(=O)N(C)C[C@@H]1Oc2cc(-c3ccc(C)cc3)ccc2S(=O)(=O)N([C@@H](C)CO)C[C@H]1C` gave F508del corr 0, ARNT-TACC3 inh 1, miR122 inh 7[16.7 µM] and PGC1a acetyl inh -2.
C[C@@H]1CN([C@H](C)CO)C(=O)c2cc(NC(=O)CCCCCC(=O)Nc3ccccc3N)ccc2O[C@@H]1CN(C)C(=O)Nc1ccc(F)cc1 was read as F508del corr 3 and PGC1a acetyl inh 4.
Cc1ncc(CO)c(/C=N/NC(=O)c2ccoc2C)c1O was read as CAL PDZ FP-1 0, F508del corr 3, CAL PDZ FP-2 -2, miR122 inh 9 and PGC1a acetyl inh 8.
CC(=O)N(C)C[C@H]1Oc2ncc(C3=CCCC3)cc2C(=O)N([C@H](C)CO)C[C@H]1C was read as F508del corr -3, ARNT-TACC3 inh 4, miR122 inh -7[16.7 µM] and PGC1a acetyl inh 6.
Cc1noc(C)c1NC(=O)Nc1cccc2c1O[C@@H](CN(C)S(=O)(=O)c1cccs1)[C@H](C)CN([C@H](C)CO)C2=O was read as F508del corr -3, ARNT-TACC3 inh -8, miR122 inh -5[16.7 µM] and PGC1a acetyl inh -7.
CC(C)Nc1nc(-c2ccccc2)nnc1-c1ccccc1 was read as F508del corr 4, CAL PDZ FP-2 0 and ARNT-TACC3 inh -10.
CN(C)C(=O)c1cccc(-c2cccc(-c3nc(C(=O)N4CCOCC4)cc4c3[C@H](CCO)N([S@@](=O)C(C)(C)C)C4)c2)c1 was read as F508del corr 1, ARNT-TACC3 inh 4 and PGC1a acetyl inh 7.
Screening C[C@H](CO)N1C[C@H](C)[C@@H](CN(C)CC2CCCCC2)Oc2ccc(NC(=O)Nc3cccc4ccccc34)cc2CC1=O returned F508del corr -6, ARNT-TACC3 inh 47*, miR122 inh -7[16.7 µM] and PGC1a acetyl inh -4.
COCCN(C(=O)CSc1nc2ccccc2s1)c1c(N)n(Cc2ccccc2)c(=O)[nH]c1=O was read as CAL PDZ FP-1 99*, F508del corr 3, CAL PDZ FP-2 -1 and ARNT-TACC3 inh 1.
`O=C(O)C1Cc2[nH]cnc2C(c2ccccc2O)N1` (stereo not given) gave CAL PDZ FP-1 -5, CAL PDZ FP-2 1 and ARNT-TACC3 inh 82*.
For COc1ccc(OCC(O)CN(C)C(=O)/C=C/c2cccc([N+](=O)[O-])c2)cc1 (stereo not given) the results were CAL PDZ FP-1 86*, F508del corr 0, CAL PDZ FP-2 -2 and ARNT-TACC3 inh 2.
`C[C@H]1CN([C@@H](C)CO)C(=O)c2cccc(NS(=O)(=O)c3ccc(Cl)cc3)c2O[C@@H]1CN(C)S(=O)(=O)c1cn(C)cn1` gave F508del corr 1, miR122 inh -4[16.7 µM] and PGC1a acetyl inh 3.
`O=C(/C=C/c1ccc([N+](=O)[O-])cc1)NNC(=O)C1CC1` gave CAL PDZ FP-1 74*, F508del corr -2, CAL PDZ FP-2 0, ARNT-TACC3 inh -2, miR122 inh -2 and PGC1a acetyl inh -13.
CC=Cc1ccc2n(c1=O)C[C@@H]1[C@@H](CO)[C@H](C(=O)NC3CCCC3)[C@H]2N1Cc1ccncc1 (mixture of isomers) was read as F508del corr -3, ARNT-TACC3 inh -11 and miR122 inh -1[16.7 µM].
Screening Cc1c(NS(=O)(=O)c2ccc(S(=O)(=O)c3ccccc3)s2)c(=O)n(-c2ccccc2)n1C returned CAL PDZ FP-1 50*, F508del corr 5, CAL PDZ FP-2 0 and ARNT-TACC3 inh -11.
`CN(C)C(=O)c1ccc(-c2ccc([C@H]3[C@@H](CO)N4CCCCN(C(=O)C5CCCC5)C[C@@H]34)cc2)cc1` gave F508del corr -3, ARNT-TACC3 inh -5, miR122 inh -30[16.7 µM] and PGC1a acetyl inh 3.
CCOc1ccccc1N1CCN(C(=O)c2cc3ccccc3cc2OC)CC1 was read as CAL PDZ FP-1 3, F508del corr 17*, CAL PDZ FP-2 0, ARNT-TACC3 inh 0, miR122 inh 130* and PGC1a acetyl inh -11.
Screening CC(C)Sc1nnc(NC(=O)c2ccco2)s1 returned CAL PDZ FP-1 56*, F508del corr 5, CAL PDZ FP-2 8, ARNT-TACC3 inh -3 and PGC1a acetyl inh 8.
For CCOCCc1nnc(NC(=O)C2CC(=O)N(CCc3ccc(F)cc3)C2)s1 (stereo not given) the results were CAL PDZ FP-1 59*, F508del corr 0, CAL PDZ FP-2 -1 and miR122 inh 1.
Screening O=C(NC1CCCC1)N[C@@H]1CC[C@H](CC(=O)N2CCOCC2)O[C@H]1CO returned F508del corr 1, ARNT-TACC3 inh -6, miR122 inh -11[16.7 µM] and PGC1a acetyl inh 2.
Screening COc1cccc(S(=O)(=O)Nc2ccc3c(c2)C(=O)N(C)C[C@@H](OC)[C@@H](C)CN(C(=O)Cc2cccnc2)[C@H](C)CO3)c1 returned F508del corr 1, ARNT-TACC3 inh -7 and PGC1a acetyl inh 5.
Screening Cc1nn(C)c(C)c1C(C)NC(=O)c1cc(COc2ccc(F)c(F)c2)on1 (stereo not given) returned CAL PDZ FP-1 40*, F508del corr -1, CAL PDZ FP-2 0, ARNT-TACC3 inh -1, miR122 inh -2 and PGC1a acetyl inh 2.
For O=C(Nc1ccc2c(c1)OCO2)N[C@H]1CC[C@@H](CCNC(=O)C2CCC2)O[C@H]1CO the results were F508del corr 0, ARNT-TACC3 inh 0, miR122 inh 1[16.7 µM] and PGC1a acetyl inh -8.
Screening CC[C@H](C)[C@@H]1NC(=O)[C@@H](CC(C)C)NC(=O)[C@H](C(C)C)NC(=O)[C@H]2CSSC[C@H](NC1=O)C(=O)N2 returned F508del corr -11, miR122 inh -26 and PGC1a acetyl inh 72*.
For Cc1ccc(-c2ccc3c(c2)O[C@H](CN(C)C(=O)Nc2ccc(C(F)(F)F)cc2)[C@@H](C)CN([C@@H](C)CO)S3(=O)=O)cc1 the results were F508del corr 8.7*, ARNT-TACC3 inh -1, miR122 inh 45[16.7 µM] and PGC1a acetyl inh 8.
`C[C@@H]1CN([C@@H](C)CO)C(=O)Cc2cc(NC(=O)CCC(F)(F)F)ccc2O[C@H]1CN(C)C(=O)Nc1ccccc1` gave F508del corr 0, ARNT-TACC3 inh -13, miR122 inh 0[16.7 µM] and PGC1a acetyl inh 2.
`CCc1nc(N)nc(N)c1-c1ccc(Cl)cc1` gave CAL PDZ FP-1 3, F508del corr 0, CAL PDZ FP-2 -1, ARNT-TACC3 inh -6, miR122 inh -3 and PGC1a acetyl inh 48*.
